Measurements of several laboratories.
Lines come from different studies, so protocols differ.
Target: Serine/threonine-protein kinase N1 (PKN1, Homo sapiens, UniProt Q16512)

Cn1cncc1[C@@](O)(COc1ccc(C#N)cc1-c1ccc(OC(F)(F)F)cc1)c1ccc(C#N)cc1  remaining binding (cell-free assay; competition with immobilised ligand; 1 µM): 100%
Nc1ncc(-c2nc(N3CCOCC3)nc(N3CCOCC3)n2)c(C(F)F)n1  remaining binding (binding; competition with immobilised ligand; 10 µM): 49%
Cn1cc(-c2cc(F)cc(N3CCn4c(cc5c4CCCC5)C3=O)c2CO)cc(Nc2ccc(N3CCN(C4COC4)CC3)cn2)c1=O  inhibition (enzyme activity; inhibitor; 0.1 µM): 11%
COc1ncccc1-c1cnn2ccc(N3CCN(C(=O)OC(C)C)CC3)nc12  remaining binding (binding; competition with immobilised ligand; 1 µM): 90%
Cn1cc(-c2cccc(N3CCc4c(sc5c4CC(C)(C)C5)C3=O)c2CO)cc(Nc2ccncn2)c1=O  inhibition (enzyme activity; inhibitor; 1 µM): 1%
Cc1n[nH]c2ccc(-c3cncc(OC[C@@H](N)Cc4c[nH]c5ccccc45)c3)cc12  activity vs control (enzyme activity; inhibitor; 1 µM): -1%
CC(C)(C)c1cc(C=C(C#N)C#N)cc(Br)c1O  remaining activity (enzyme activity; inhibitor; 0.5 µM): 94.5%
Cc1ccccc1-n1c(Cn2cnc3c(N)ncnc32)nc2cccc(C)c2c1=O  activity vs control (enzyme activity; inhibitor; 1 µM): 81%
O=c1[nH]c2ccccc2n1C1CCN(Cc2ccc(-c3[nH]c4cc5ncnc5cc4nc3-c3ccccc3)cc2)CC1  remaining signal (cell-free assay; 0.5 µM): 90.3%
O=c1[nH]c2ccc(Cl)cc2c(N[C@@H]2CN3CCC2CC3)c1-c1nc2ccccc2[nH]1  activity vs control (enzyme activity; inhibitor; 1 µM): -1%
N#CC1(c2ccccn2)CCN(Cc2cc(C(=O)O)c(=O)n3ccccc23)CC1  remaining binding (cell-free assay; competition with immobilised ligand; 1 µM): 100%
